Experimental data from ChEMBL document CHEMBL1148398, “Design, synthesis, and biological evaluation of thio-containing compounds with serum HDL-cholesterol-elevating properties” (2004).

Assays:
Rattus norvegicus [1] = experiment: Effect of compound on lactic dehydrogenase (LDH) levels in 5th group of normal chow-fed male rats after a dose of 20 mg/kg/day; type: functional, organism-based
In short: (§1)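 Male Sprague–Dawley CD rats, 60–80 g, on chow with a reverse 12 h light/dark cycle. Given one oral gavage dose daily for 4 days, suspended in 1.3% Tween 80/0.25% CMC. Fasted overnight and sacrificed 24 h after the last dose for blood and liver. Serum liver enzymes read on a clinical analyzer. Six per group, mean ± SEM.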

Rattus norvegicus [2] = experiment: Effect of compound on gain in body weight in 2nd group of normal chow-fed male rats after a dose of 2 mg/kg/day; type: functional
In short: (§2)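 Male Sprague–Dawley CD rats (60–80 g) on standard chow under a reversed 12 h light/dark cycle. Compound was suspended in 1.3% Tween 80/0.25% CMC and given as a single daily oral gavage dose for 4 days. Rats were fasted overnight and killed 24 h after the last dose. Serum ALT, AST, ALKP and LDH were read on a clinical analyzer. Weight gain was start versus end weight. Mean ± SEM, n = 6.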

Rattus norvegicus [3] = experiment: Effect of compound on high-density lipoprotein cholesterol levels in 1st group of normal chow-fed male rats after a dose of 1 mg/kg/day; type: functional, organism-based
Rattus norvegicus [4] = experiment: Effect of compound on total plasma cholesterol levels in 3rd group of normal chow-fed male rats after a dose of 5 mg/kg/day; type: functional, organism-based
In short: (§3)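 Male Sprague–Dawley CD rats, 60–80 g, on standard chow with reverse 12 h light/dark cycle. One oral gavage dose daily for 4 days, suspended in 1.3% Tween 80 and 0.25% CMC. Fasted overnight; sacrificed 24 h after the last dose. Serum TC on clinical analyzer, lipoproteins by FPLC with cholesterol per fraction, T4 on analyzer. Mean ± SEM, six rats per group.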

Cricetinae gen. sp. [5] = experiment: Effect of compound on alkaline phosphatase (ALKP) levels in 1st group of cholesterol-fed male hamsters at 3 mg/kg/day after 14 days of treatment; settings: Mesocricetus auratus
Rattus norvegicus [6] = experiment: Effect of compound on aspartate aminotransferase (AST) levels in 6th group of normal chow-fed male rats after a dose of 50 mg/kg/day; type: functional, organism-based; in short: as §2
[7] = Effect on serum lipids in 2nd group of normal chow-fed male rats after a dose of 2 mg/kg/day was evaluated as ratio of total plasma cholesterol levels to high-density lipoprotein cholesterol levels; type: functional
In short: (§4)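 Male Sprague–Dawley CD rats, 60–80 g, chow-fed, dosed by oral gavage daily for 4 days in 1.3% Tween 80/0.25% CMC. Fasted overnight, bled 24 h after the last dose. Serum total cholesterol by enzymatic reagent; HDL-C from cholesterol in FPLC fractions; TPC/HDL-C ratio calculated. Six per group, mean ± SEM.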

Rattus norvegicus [8] = experiment: Effect of compound on liver weight in 2nd group of normal chow-fed male rats after a dose of 2 mg/kg/day; type: functional; in short: as §1
Rattus norvegicus [9] = experiment: Effect of compound on lactic dehydrogenase (LDH) levels in 4th group of normal chow-fed male rats after a dose of 10 mg/kg/day; type: functional, organism-based; in short: as §1
Rattus norvegicus [10] = experiment: Effect of compound on aspartate aminotransferase (AST) levels in 7th group of normal chow-fed male rats after a dose of 100 mg/kg/day; type: functional, organism-based; in short: as §2
Cricetinae gen. sp. [11] = experiment: Effect of compound on high-density lipoprotein cholesterol levels in 3rd group of cholesterol-fed male hamsters at 30 mg/kg/day after 14 days of treatment; type: functional, organism-based
[12] = Effect on serum lipids in 3rd group of normal chow-fed male rats after a dose of 5 mg/kg/day was evaluated as ratio of total plasma cholesterol levels to high-density lipoprotein cholesterol levels; type: functional; in short: as §4
Rattus norvegicus [13] = experiment: Effect of compound on lactic dehydrogenase (LDH) levels in 3rd group of normal chow-fed male rats after a dose of 5 mg/kg/day; type: functional, organism-based; in short: as §2
Rattus norvegicus [14] = experiment: Effect of compound on high-density lipoprotein cholesterol levels in 2nd group of normal chow-fed male rats after a dose of 2 mg/kg/day; type: functional, organism-based
Rattus norvegicus [15] = experiment: Effect of compound on liver weight in 7th group of normal chow-fed male rats after a dose of 100 mg/kg/day; type: functional; in short: as §1
Rattus norvegicus [16] = experiment: Percent change in very low-density lipoprotein cholesterol following oral administration of compound in normal chow-fed rats at 100 mg/kg/day for 4 days; type: functional
In short: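 Chow-fed male Sprague–Dawley CD rats, 60–80 g, gavaged 100 mg/kg/day for 4 days in 1.3% Tween 80/0.25% CMC. Fasted overnight, bled 24 h after the last dose. Total cholesterol and glycerol-blanked triglycerides read enzymatically; lipoproteins by FPLC with cholesterol per fraction. % change versus control; six per group, p < 0.05.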

Rattus norvegicus [17] = experiment: Effect of compound on thyroxine levels in 5th group of normal chow-fed male rats after a dose of 20 mg/kg/day; type: functional, organism-based; in short: as §3
[18] = Effect on serum lipids in 7th group of normal chow-fed male rats after a dose of 100 mg/kg/day was evaluated as ratio of total plasma cholesterol levels to high-density lipoprotein cholesterol levels; type: functional; in short: as §4
[19] = Effect on serum lipids in 6th group of normal chow-fed male rats after a dose of 50 mg/kg/day was evaluated as ratio of total plasma cholesterol levels to high-density lipoprotein cholesterol levels; type: functional; in short: as §4
Cricetinae gen. sp. [20] = experiment: Effect of compound on triglycerides level in 2nd group of cholesterol-fed male hamsters at 10 mg/kg/day after 14 days of treatment; settings: Mesocricetus auratus
Rattus norvegicus [21] = experiment: Effect of compound on serum apolipoprotein A1 concentration in chow-fed male rats at a dose of 0 mg/kg/day; type: functional, organism-based
In short: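 Separate dose-response study in male Sprague–Dawley CD rats, 60–80 g, on chow. Oral gavage once daily for 4 days in 1.3% Tween 80 / 0.25% CMC; fasted overnight, bled 24 h after last dose. Apo-A1 by ELISA with rabbit anti-rat primary, alkaline phosphatase-conjugated anti-rabbit IgG and p-nitrophenyl phosphate substrate. HDL-C by FPLC fractionation. Mean ± SEM, six per group.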

Rattus norvegicus [22] = experiment: Effect of compound on relative liver weight in 5th group of normal chow-fed male rats after a dose of 20 mg/kg/day; type: functional
In short: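 Chow-fed male Sprague–Dawley CD rats, 60–80 g, dosed by oral gavage once daily for 4 days in 1.3% Tween 80/0.25% CMC. Fasted overnight and sacrificed 24 h after the last dose. Liver weight expressed as % of body weight at termination. Six per group, mean ± SEM.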

[23] = Effect on serum lipids in 3rd group of cholesterol-fed male hamsters at 30 mg/kg/day after 14 days of treatment was evaluated as ratio of total cholesterol levels to high-density lipoprotein cholesterol levels; type: functional
In short: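 Male Syrian Golden hamsters on chow plus 0.25% cholesterol, 2 weeks before and during dosing. Oral gavage for 14 days in 2% Tween 80/saline. Fasted 4 h before sacrifice. Serum total cholesterol measured enzymatically; HDL-C from cholesterol in FPLC lipoprotein fractions; TC/HDL-C ratio calculated. Six per group, mean ± SEM.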

Rattus norvegicus [24] = experiment: Effect of compound on alkaline phosphatase (ALKP) levels in 3rd group of normal chow-fed male rats after a dose of 5 mg/kg/day; type: functional, organism-based; in short: as §2
Rattus norvegicus [25] = experiment: Effect of compound on aspartate aminotransferase (AST) levels in 2nd group of normal chow-fed male rats after a dose of 2 mg/kg/day; type: functional, organism-based; in short: as §2
Rattus norvegicus [26] = experiment: Effect of compound on alanine aminotransferase (ALT) levels in 6th group of normal chow-fed male rats after a dose of 50 mg/kg/day; type: functional, organism-based; in short: as §2

## CCN1CC(=O)N(c2cc(Cl)ccc2C)C1=S
Rattus norvegicus [1]
  Level: 1140 U l-1
Rattus norvegicus [2]
  Body weight: 28.5 g
Rattus norvegicus [3]
  Serum level: 38 mg/dL
Rattus norvegicus [4]
  Serum level: 62 mg/dL
Cricetinae gen. sp. [5]
  Level: 154 U l-1
Rattus norvegicus [6]
  Level: 232 U l-1
[7]
  Ratio: 1.37
Rattus norvegicus [8]
  Liver weight: 7.3 g
Rattus norvegicus [9]
  Level: 553 U l-1
Rattus norvegicus [10]
  Level: 214 U l-1
Cricetinae gen. sp. [11]
  Serum level: 156 mg/dL
[12]
  Ratio: 1.39
Rattus norvegicus [13]
  Level: 743 U l-1
Rattus norvegicus [14]
  Serum level: 41 mg/dL
Rattus norvegicus [15]
  Liver weight: 7.8 g
Rattus norvegicus [16]
  Change: -17.2%
Rattus norvegicus [17]
  Serum level: 4.05 µg/dL
[18]
  Ratio: 1.56
[19]
  Ratio: 2.03
Cricetinae gen. sp. [20]
  Serum level: 455 mg/dL
Rattus norvegicus [21]
  Serum level: 63.2 mg/dL
Rattus norvegicus [22]
  Relative liver weight: 4.3%
[23]
  Ratio: 2.39
Rattus norvegicus [24]
  Level: 344 U l-1
Rattus norvegicus [25]
  Level: 195 U l-1
Rattus norvegicus [26]
  Level: 62 U l-1
